From ChEMBL document CHEMBL1132647, “Synthesis, calcium mobilizing, and physicochemical properties of D-chiro-inositol 1,3,4,6-tetrakisphosphate, a novel and potent ligand at the D-myo-inositol 1,4,5-trisphosphate receptor” (J Med Chem, 1999)
Where “and” joins values, the source holds several entries; their conditions need not be identical. Identical values can stand only once.

How the values were obtained:
[1] = target: Inositol 1,4,5-trisphosphate receptor (Homo sapiens, UniProt Q14571+Q14573+Q14643); assay: The compound was tested for inhibitory activity against Inositol 1,4,5-trisphosphate receptor in L15 cell line; assay type: cell-based
In short: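 Incubation was 30 min at 4 °C with EGTA. Bound and free ligand were separated by vacuum filtration through glass fiber filters and counted by scintillation. IC50 and Hill slope came from computer curve fitting. At least three experiments in duplicate, mean ± SEM.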

RBL-1 = assay: Steady-State [Ca2+] Release from Saponin-Permeabilized RBL Cell Lines; assay type: functional, cell-based, Rattus norvegicus
SH-SY5Y = assay: Steady-State [Ca2+] Release from Saponin-Permeabilized SH-SY5Y cell line.; assay type: functional, cell-based, Homo sapiens
[2] = Hill slope by computer-assisted curve fitting.
[3] = Hill slope by computer-assisted curve fitting
L15 = assay: Steady-State [Ca2+] Release from Saponin-Permeabilized L15 Cell Lines
Lvec = assay: Steady-State [Ca2+] Release from Saponin-Permeabilized Lvec Cell Lines; assay type: functional, cell-based
In short: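 ⁴⁵Ca²⁺ release end point assay at 22 °C in saponin-permeabilized L15 cells (mouse L fibroblasts overexpressing type 1 InsP₃R about 8-fold) or Lvec vector-control cells. Stores were loaded with ⁴⁵Ca²⁺ in ATP-dependent fashion to steady state (about 15 min). Buffer was 120 mM KCl, 2 mM KH₂PO₄, 5 mM succinate, 20 mM Hepes, 2 mM ATP and 2.4 mM MgCl₂, at pH 7.2, with free Ca²⁺ set to 80–150 nM with EGTA. Retained ⁴⁵Ca²⁺ was counted by scintillation. 100% was the release by 10 µM Ins(1,4,5)P₃. EC50 and Hill slope came from curve fitting. At least four experiments in duplicate, mean ± SEM.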

| Compound | EC50 (RBL-1) [nM] | EC50 (SH-SY5Y) [nM] | EC50 (L15) [nM] | other results |
| --- | --- | --- | --- | --- |
| O=P(O)(O)OC1C(O)C(OP(=O)(O)O)C(OP(=O)(O)O)C(O)C1OP(=O)(O)O (stereo unspecified) |  |  |  | IC50 [1]: 172 nM |
| O=P(O)(O)O[C@@H]1[C@H](O)[C@H](O)[C@@H](OP(=O)(O)O)[C@H](OP(=O)(O)O)[C@H]1O (stereo in doubt) [INS(1,4,5)P3] | 4200 | 171 |  |  |
| O=P(O)(O)O[C@@H]1[C@H](O)[C@H](O)[C@@H](OP(=O)(O)O)[C@H](OP(=O)(O)O)[C@H]1O (stereo in doubt; 1) |  |  |  | Hill coefficient [2]: 1; Hill coefficient [3]: 0.96 and 1.17 |
| O=P(O)(O)O[C@@H]1[C@H](O)[C@H](O)[C@@H](OP(=O)(O)O)[C@H](OP(=O)(O)O)[C@H]1O (stereo in doubt; 1) [INS(1,4,5)P3] | 170 | 51.6 | 123 | EC50 (Lvec): 247 nM |
| O=P(O)(O)O[C@@H]1[C@H](O)[C@H](O)[C@@H](OP(=O)(O)O)[C@H](OP(=O)(O)O)[C@H]1O (stereo in doubt; 5) [INS(1,4,5)P3] | 4300 |  | 740 |  |
